The target in test [1] is T1, Alpha-1A adrenergic receptor (Rattus norvegicus, UniProt P43140).
T1 sequence (P43140 whole entry): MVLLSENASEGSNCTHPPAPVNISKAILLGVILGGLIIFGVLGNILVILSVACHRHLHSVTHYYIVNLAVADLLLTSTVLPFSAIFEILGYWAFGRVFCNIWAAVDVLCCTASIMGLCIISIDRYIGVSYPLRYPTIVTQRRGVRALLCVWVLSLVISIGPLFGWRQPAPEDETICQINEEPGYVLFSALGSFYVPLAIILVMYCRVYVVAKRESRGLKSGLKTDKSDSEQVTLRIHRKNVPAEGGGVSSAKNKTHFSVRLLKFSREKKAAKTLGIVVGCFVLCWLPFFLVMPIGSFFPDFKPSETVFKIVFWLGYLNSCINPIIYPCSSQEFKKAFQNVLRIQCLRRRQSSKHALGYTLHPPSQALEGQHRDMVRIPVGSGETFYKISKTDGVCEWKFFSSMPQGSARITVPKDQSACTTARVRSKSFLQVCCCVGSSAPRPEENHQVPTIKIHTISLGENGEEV
As to the kind of experiment: Antagonist activity at alpha1A adrenoceptor in Sprague-Dawley rat prostatic vas deferens assessed as inhibition of noradrenaline-induced contractions after 30 mins. The format is functional, tissue-based. As to conditions: read-out: pA2 (converted).

For test [2], the target named is T2, Alpha-1A adrenergic receptor (Cavia porcellus) (UniProt Q9WU25).
T2 sequence (whole entry): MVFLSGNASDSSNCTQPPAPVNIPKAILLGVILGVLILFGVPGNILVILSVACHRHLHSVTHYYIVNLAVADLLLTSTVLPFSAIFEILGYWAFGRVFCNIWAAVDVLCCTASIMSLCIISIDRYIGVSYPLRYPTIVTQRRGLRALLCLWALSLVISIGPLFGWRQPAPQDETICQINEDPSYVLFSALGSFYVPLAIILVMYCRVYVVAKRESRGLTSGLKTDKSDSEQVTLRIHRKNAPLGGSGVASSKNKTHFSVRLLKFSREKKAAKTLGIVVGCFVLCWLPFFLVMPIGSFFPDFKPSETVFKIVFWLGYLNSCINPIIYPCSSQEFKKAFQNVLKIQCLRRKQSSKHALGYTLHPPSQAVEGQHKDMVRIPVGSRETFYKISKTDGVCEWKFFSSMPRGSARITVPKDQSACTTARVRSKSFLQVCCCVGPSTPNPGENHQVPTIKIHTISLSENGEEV
As to the kind of experiment: Inverse agonist activity at alpha1A adrenoceptor in guinea pig thoracic aorta assessed as inhibition of ca2+-induced IRT at 10 nM after 30 mins. The class given is functional, tissue-based. The gist of the method: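 Tissue in Krebs equilibrated 1 h at 1 g, then given a single (−)-noradrenaline dose. Washed 1 h in Ca2+-free Krebs with 0.1 mM EDTA, with agonist reapplied until no contraction (internal Ca2+ stores depleted). Antagonist 10 nM for 30 min, then Ca2+ 1.8 mM added. Result is % decrease versus IRT without any agent; mean ± SE, 4–7 experiments.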

Test [3] has as its target T3, 5-hydroxytryptamine receptor 1A (Rattus norvegicus, UniProt P19327).
T3 sequence (P19327 whole entry): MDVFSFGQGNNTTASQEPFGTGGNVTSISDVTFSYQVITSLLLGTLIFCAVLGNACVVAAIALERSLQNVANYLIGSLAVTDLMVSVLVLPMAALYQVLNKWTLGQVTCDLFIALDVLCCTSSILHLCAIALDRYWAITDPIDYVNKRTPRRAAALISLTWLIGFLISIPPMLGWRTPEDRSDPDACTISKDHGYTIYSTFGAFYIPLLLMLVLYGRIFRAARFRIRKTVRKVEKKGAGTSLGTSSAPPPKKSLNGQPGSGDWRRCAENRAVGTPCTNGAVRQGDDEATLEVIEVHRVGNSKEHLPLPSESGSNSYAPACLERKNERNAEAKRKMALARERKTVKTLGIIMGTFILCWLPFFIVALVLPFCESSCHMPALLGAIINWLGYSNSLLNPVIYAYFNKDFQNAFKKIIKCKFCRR
As to the kind of experiment: Displacement of [3H]-8-OH-DPAT from 5-HT1A receptor in rat hippocampal membranes after 30 mins by liquid scintillation counting. The class given is cell membranes, Hippocampus, Membrane. The gist of the method:
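Crude rat hippocampal membranes in Tris-HCl 50 mM, pH 7.7, with pargyline and 4 mM CaCl2. […] Stopped by GF/B filtration, then scintillation counting. Ki from IC50 via Cheng–Prusoff; ≥3 experiments in triplicate.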
Background: In a radioligand displacement assay an active substance lowers the binding of a labelled ligand.

The values below come from ChEMBL document CHEMBL2150980 (Eur J Med Chem, 2012).

A word on the inhibition: it is how much of the control response was suppressed. Broadly, the Ki is the equilibrium dissociation constant of an inhibitor or competing ligand from its target.

On to `COc1cccc(OC)c1OCCNC[C@H]1COc2cccc(Cl)c2O1.Cl`, for which the Kb in test [1] was 0.275 nM. In test [2], the inhibition worked out at 80%. Further, the inhibitory constant (Ki) in test [3] is 1.7 nM.

As for `COc1cccc(OC)c1OCCNC[C@H]1COc2cccc(O)c2O1.Cl`, the Kb in test [1] is 166 nM. The inhibition in test [2] was found to be 100%. In test [3], the Ki is 1 nM.

Take `COc1cccc(OC)c1OCCNC[C@H]1COc2cccc(OC)c2O1.Cl`: in test [1], the Kb is 1.7 nM. For the same compound, in test [2], the inhibition is 60%. This compound gave a Ki in test [3] of 0.851 nM.

As for `COc1cccc(OC)c1OCCNC[C@H]1COc2cccc(F)c2O1.Cl`, in test [1], the Kb is 28.8 nM. Also, the inhibition in test [2] was 100%. In test [3], the Ki is 1.41 nM.

For the compound `COc1cccc(OC)c1OCCNC[C@H]1COc2c(OC)cccc2O1.Cl`, the Kb in test [1] was 53.7 nM. Also, the inhibition in test [2] was 79%. Further, the Ki in test [3] was 28.8 nM.
